Active and inactive are the calls of the source. The rule behind the calls is not given here.
Legend:
PBMC = assay: Induction of IL-6 production in human PBMC measured after 18 to 24 hrs at 0.01 to 100 uM by ELISA; assay type: functional, cell-based
Method in brief: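 Freshly Ficoll-isolated PBMCs from healthy adult donors, in RPMI with 5% autologous plasma and counted as viable cells by trypan blue, added to wells with compounds serially diluted in ethanol and dried on. Incubation 18–24 h at 37 °C/5% CO2. Supernatant IL-6 measured by ELISA, read at 450 nm; n=3 independent donors, mean ± SEM.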

[1] = biological target: T1, C-type lectin domain family 4 member E (Homo sapiens) (UniProt Q9ULY5); assay: Agonist activity at human Mincle receptor expressed in HEK cells cotransfected with NF-kappaB SEAP reporter gene assessed as increase in production of SEAP measured after 18 to 24 hrs by SEAP reporter gene-based spectrophotometric method; assay type: cell-based
T1 sequence (whole entry): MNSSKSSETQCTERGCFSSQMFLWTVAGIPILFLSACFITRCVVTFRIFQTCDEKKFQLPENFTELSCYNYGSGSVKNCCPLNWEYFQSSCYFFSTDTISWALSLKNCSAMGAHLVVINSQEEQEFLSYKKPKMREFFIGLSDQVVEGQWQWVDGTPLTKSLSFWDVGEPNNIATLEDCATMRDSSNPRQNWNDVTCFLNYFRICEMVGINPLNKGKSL
Method in brief: (§1)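 Compounds serially diluted in EtOH; 10x final concentration coated on well bottoms and solvent evaporated >1 h. HEK-Blue hMincle cells with NF-κB-driven SEAP reporter, grown in DMEM/10% FBS with blasticidin, puromycin and CLR selection, added at 3 × 10^5 cells/well. 18–24 h at 37 °C. HEK-Blue Detection, OD 620–655 nm, fold change over vehicle; n=3. HEK null cells as counter-screen.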

[2] = biological target: T1, C-type lectin domain family 4 member E (Homo sapiens); assay: Agonist activity at human Mincle receptor expressed in HEK cells cotransfected with NF-kappaB SEAP reporter gene assessed as increase in production of SEAP at 20 uM measured after 18 to 24 hrs by SEAP reporter gene-based spectrophotometric method; assay type: cell-based; method in brief: as §1

**Q.** For `O=C(OC[C@H]1O[C@H](O[C@H]2O[C@H](COC(=O)c3ccccc3C(F)(F)F)[C@@H](O)[C@H](O)[C@H]2O)[C@H](O)[C@@H](O)[C@@H]1O)c1ccccc1C(F)(F)F`, which Activity (PBMC) is on record?
**A.** Active

**Q.** What about the Activity [1] of the same molecule?
**A.** Dose-dependent effect

**Q.** For `O=C(OC[C@H]1O[C@H](O[C@H]2O[C@H](COC(=O)c3cc([N+](=O)[O-])cc([N+](=O)[O-])c3)[C@@H](O)[C@H](O)[C@H]2O)[C@H](O)[C@@H](O)[C@@H]1O)c1cc([N+](=O)[O-])cc([N+](=O)[O-])c1`, which Activity (PBMC) is on record?
**A.** Active

**Q.** For `CCCCCCCCCCCCCCCCCCCCCC(=O)OC[C@H]1O[C@H](O[C@H]2O[C@H](COC(=O)CCCCCCCCCCCCCCCCCCCCC)[C@@H](O)[C@H](O)[C@H]2O)[C@H](O)[C@@H](O)[C@@H]1O`, which Activity [1] is on record?
**A.** Dose-dependent effect

**Q.** Which Activity (PBMC) does the source give for `Cc1ccc(C(=O)OC[C@H]2O[C@H](O[C@H]3O[C@H](COC(=O)c4ccc(C)cc4C(F)(F)F)[C@@H](O)[C@H](O)[C@H]3O)[C@H](O)[C@@H](O)[C@@H]2O)c(C(F)(F)F)c1` here?
**A.** inactive

**Q.** For `O=C(Cc1ccccc1C(F)(F)F)OC[C@H]1O[C@H](O[C@H]2O[C@H](COC(=O)Cc3ccccc3C(F)(F)F)[C@@H](O)[C@H](O)[C@H]2O)[C@H](O)[C@@H](O)[C@@H]1O`, which Activity (PBMC) is on record?
**A.** inactive

**Q.** What about the Activity [2] of the same molecule?
**A.** Active

**Q.** For `O=C(OC[C@H]1O[C@H](O[C@H]2O[C@H](COC(=O)c3cc(C(F)(F)F)ccc3O)[C@@H](O)[C@H](O)[C@H]2O)[C@H](O)[C@@H](O)[C@@H]1O)c1cc(C(F)(F)F)ccc1O`, which Activity (PBMC) is on record?
**A.** inactive

**Q.** With `O=C(OC[C@H]1O[C@H](O[C@H]2O[C@H](COC(=O)c3cccc(C(F)(F)F)c3O)[C@@H](O)[C@H](O)[C@H]2O)[C@H](O)[C@@H](O)[C@@H]1O)c1cccc(C(F)(F)F)c1O` as the molecule, how does the Activity (PBMC) read?
**A.** inactive

**Q.** Which results are given for `O=C(OC[C@H]1O[C@H](O[C@H]2O[C@H](COC(=O)c3c(C(F)(F)F)cccc3C(F)(F)F)[C@@H](O)[C@H](O)[C@H]2O)[C@H](O)[C@@H](O)[C@@H]1O)c1c(C(F)(F)F)cccc1C(F)(F)F`?
**A.** Activity (PBMC): Active; Activity [1]: Dose-dependent effect

**Q.** For `COc1ccc(C(=O)OC[C@H]2O[C@H](O[C@H]3O[C@H](COC(=O)c4ccc(OC)cc4C(F)(F)F)[C@@H](O)[C@H](O)[C@H]3O)[C@H](O)[C@@H](O)[C@@H]2O)c(C(F)(F)F)c1`, which Activity (PBMC) is on record?
**A.** inactive

**Q.** For `COc1ccc(C(F)(F)F)cc1C(=O)OC[C@H]1O[C@H](O[C@H]2O[C@H](COC(=O)c3cc(C(F)(F)F)ccc3OC)[C@@H](O)[C@H](O)[C@H]2O)[C@H](O)[C@@H](O)[C@@H]1O`, which Activity (PBMC) is on record?
**A.** inactive

**Q.** And the Activity [1]?
**A.** Dose-dependent effect

Source: ChEMBL document CHEMBL4622927, “6,6'-Aryl trehalose analogs as potential Mincle ligands” (Bioorg Med Chem, 2020)
